Results as given in ChEMBL document CHEMBL3046065, “Metabolites of the fungistatic agent 2β-methoxyclovan-9α-ol by Macrophomina phaseolina” (J Agric Food Chem, 2011).

Tests used:
[1] = test system: Macrophomina phaseolina; experiment: Drug metabolism in Macrophomina phaseolina KUCC 730 assessed as transformation to oxidative metabolite, clovan-2-beta, 9-beta-diol at 600 mg at 29 degC after 6 days by TLC analysis; assay type: ADME, organism-based; conditions: in vivo, 144 h
Summary of the method: (§1)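 Fungus kept on Sabouraud dextrose agar slants at 4 °C. Medium per 3 L water: glucose 30 g, peptone 15 g, yeast extract 15 g, KH2PO4 15 g, NaCl 15 g, glycerol 30 mL. Adjusted to pH 7.0 and autoclaved. Substrate in acetone, 20 mg per 100 mL flask, added to 24 h stage II cultures. Shaken at 200 rpm, 29 °C, 6 days. Daily TLC monitoring. Substrate-only and fungus-only controls were run.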

[2] = test system: Macrophomina phaseolina; experiment: Drug metabolism in Macrophomina phaseolina KUCC 730 assessed as transformation to oxidative metabolite, clovan-2-beta, 9-beta, 13-triol at 600 mg at 29 degC after 6 days by TLC analysis; assay type: ADME, organism-based; conditions: in vivo, 144 h; summary of the method: as §1
[3] = test system: Macrophomina phaseolina; experiment: Drug metabolism in Macrophomina phaseolina KUCC 730 assessed as transformation to oxidative metabolite, clovan-2-beta, 9-alpha-diol at 600 mg at 29 degC after 6 days by TLC analysis; assay type: ADME, organism-based; conditions: in vivo, 144 h; summary of the method: as §1
[4] = test system: Macrophomina phaseolina; experiment: Drug metabolism in Macrophomina phaseolina KUCC 730 assessed as transformation to oxidative metabolite, 2-beta-methoxyclovan-9-alpha-13-diol at 600 mg at 29 degC after 6 days by TLC analysis; assay type: ADME, organism-based; conditions: in vivo, 144 h; summary of the method: as §1
[5] = test system: Macrophomina phaseolina; experiment: Drug metabolism in Macrophomina phaseolina KUCC 730 assessed as transformation to oxidative metabolite, 2-beta-methoxyclovan-9-one at 600 mg at 29 degC after 6 days by TLC analysis; assay type: ADME, organism-based; conditions: in vivo, 144 h; summary of the method: as §1
[6] = test system: Macrophomina phaseolina; experiment: Drug metabolism in Macrophomina phaseolina KUCC 730 assessed as transformation to oxidative metabolite, clovan-2-beta, 13-diol-9-one at 600 mg at 29 degC after 6 days by TLC analysis; assay type: ADME, organism-based; conditions: in vivo, 144 h; summary of the method: as §1
[7] = test system: Botrytis cinerea; experiment: Antifungal activity against Botryotinia fuckeliana KUCC 869 assessed as growth inhibition at 200 ug/ml at 27 to 29 degC after 7 days by agar tube dilution method; assay type: functional; conditions: KUCC 869, 168 h, read-out: GI
Summary of the method: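 Agar tube dilution against B. cinerea isolated from infected strawberries. Compounds were taken from 1 mg/mL DMSO stocks into unsolidified Sabouraud agar at 200 μg/mL final. The agar was set as slants and inoculated with 4 mm plugs from 7-day-old culture, then incubated 7 days at 27–29 °C. Linear growth (mm) was measured and % inhibition calculated against control. Miconazole served as standard.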

Structure (SMILES)	inhibition of growth at 200 µg/mL [7] [%]	also measured
CO[C@H]1CC(C)(C)[C@@H]2CC[C@@]3(C)C[C@]12CC[C@H]3O [2BETA-METHOXYCLOVAN-9ALPHA-OL]	81	Drug metabolism [1]: Active; Drug metabolism [2]: Active; Drug metabolism [3]: Active; Drug metabolism [4]: Active; Drug metabolism [5]: Active; Drug metabolism [6]: Active
CO[C@H]1CC(C)(C)[C@@H]2CC[C@@]3(C)C[C@]12CCC3=O	71	–
CC1(C)C[C@H](O)[C@]23CC[C@@H](O)[C@@](C)(CC[C@@H]12)C3 [CLOVANEDIOL]	59	–
CO[C@H]1C[C@@](C)(CO)[C@@H]2CC[C@@]3(C)C[C@]12CC[C@H]3O	17	–
C[C@@]12CC[C@H]3[C@](C)(CO)C[C@H](O)[C@@]3(CCC1=O)C2	8	–
C[C@@]12CC[C@H]3[C@](C)(CO)C[C@H](O)[C@@]3(CC[C@@H]1O)C2	11	–
CC1(C)C[C@H](O)[C@]23CC[C@H](O)[C@@](C)(CC[C@@H]12)C3	32	–
